Experimental data pooled from the literature.
Target: Protein kinase C epsilon type (PRKCE, Homo sapiens, UniProt Q02156)
Residues used in one study (Q02156 1-737): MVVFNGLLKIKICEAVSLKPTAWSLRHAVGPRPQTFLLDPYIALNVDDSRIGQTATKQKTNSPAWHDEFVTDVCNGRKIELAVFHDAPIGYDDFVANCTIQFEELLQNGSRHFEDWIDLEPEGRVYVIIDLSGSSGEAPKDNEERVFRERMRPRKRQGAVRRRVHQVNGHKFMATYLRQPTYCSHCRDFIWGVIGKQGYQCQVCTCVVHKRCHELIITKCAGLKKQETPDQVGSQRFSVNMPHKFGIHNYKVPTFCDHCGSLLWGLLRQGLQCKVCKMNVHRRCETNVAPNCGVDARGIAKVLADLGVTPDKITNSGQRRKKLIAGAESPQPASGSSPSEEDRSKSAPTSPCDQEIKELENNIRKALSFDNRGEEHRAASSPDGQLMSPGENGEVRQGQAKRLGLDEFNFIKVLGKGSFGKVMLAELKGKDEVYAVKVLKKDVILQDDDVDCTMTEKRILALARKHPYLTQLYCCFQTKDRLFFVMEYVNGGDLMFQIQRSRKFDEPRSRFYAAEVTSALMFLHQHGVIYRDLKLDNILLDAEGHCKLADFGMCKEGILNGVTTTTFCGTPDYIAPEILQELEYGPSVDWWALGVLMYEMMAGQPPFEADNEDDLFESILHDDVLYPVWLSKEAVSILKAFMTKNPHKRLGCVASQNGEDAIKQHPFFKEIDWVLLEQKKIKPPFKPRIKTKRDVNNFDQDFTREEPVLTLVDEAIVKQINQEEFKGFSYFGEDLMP

| Compound | assay | conditions | measurement | result |
| --- | --- | --- | --- | --- |
| CC#CC(=O)N1CCC[C@H]1c1nc(-c2ccc(C(=O)Nc3ccccn3)cc2)c2c(N)nccn12 | enzyme activity, inhibitor | 1 µM | inhibition | 0% |
| C[C@H]1CC[C@H](n2c3cnccc3c3cnc(Nc4ccc5c(n4)CCN(C(=O)CO)C5)nc32)CC1 | cell-free assay | 1 µM | remaining signal | 100% |
| C#Cc1cnc(Nc2ccnc(CO)c2)nc1Nc1ccccc1S(C)(=O)=NC#N (stereo not drawn) | cell-free assay | 1 µM | remaining signal | 62% |
| COc1ccc2oc(-c3ccc4nc(N)oc4c3)c/c(=N\c3ccccc3NC(=O)CCN)c2c1 | binding | 1 µM | remaining binding | 106% |
| CCCCC(=O)Nc1ccc(-c2ccc3ncn(CCC)c(=O)c3c2)cn1 | binding, competition with immobilised ligand | 0.5 µM | remaining binding | 83% |
| Cc1ccc(NC(=O)c2ccnc(C(F)(F)F)c2)cc1-c1cc(OCCO)nc(N2CCOCC2)c1 | binding | 1 µM | remaining binding | 75% |
| C1=C/COCc2cc(ccc2OCCN2CCCC2)Nc2nccc(n2)-c2cccc(c2)COC/1 | binding | 0.1 µM | remaining binding | 68% |
| N#Cc1ccc(NC(=O)Nc2ccccc2)cc1 | cell-free assay, competition with immobilised ligand | 25 µM | remaining binding | 100% |
| CO[C@@H]1[C@H](N(C)C(=O)c2ccccc2)C[C@H]2O[C@]1(C)n1c3ccccc3c3c4c(c5c6ccccc6n2c5c31)C(=O)NC4 | enzyme activity, inhibitor | 1 µM | inhibition | 92% |
